Measurements published in publication PMC3806060 (Journal of medicinal chemistry, 2013).
Entries after “also recorded” stand apart in the source; their conditions may differ. Like-named read-outs stand apart in the source and are kept apart here.

Legend:
[1] = system: H146 small-cell lung cancer cell line; experiment: Cell growth inhibition assay; assay type: cell-based, Human; conditions: for Cellular activity in H146: at 1 μM; for Times less potent than compound 5 in H146 cell growth inhibition: versus 5; for Times less potent than compound 28 in H146 cell growth inhibition: versus 28
[2] = system: small-cell lung cancer cell lines; assay type: cell-based, Human; conditions: for IC50: Homo sapiens
How it was run: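 H146, H1963, H187 and H1417 small-cell lung cancer lines were maintained in RPMI-1640 with 10% FBS. Cells were exposed to various concentrations of test compound for 4 days. WST-8 was added for a further 1–2 h and absorbance read at 450 nm. IC50 was calculated against untreated cells, with at least three independent experiments per line.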

[3] = system: H146 small-cell lung cancer xenograft; experiment: Antitumor efficacy in the H146 xenograft tumor model; assay type: in vivo, SCID mice; conditions: for Antitumor activity / Tumor regression: daily, 5 days a week for 2 weeks
How it was run: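 Subcutaneous dorsal xenografts in SCID mice: 5 × 10^6 H146 cells with Matrigel, one tumor per mouse. At 100–150 mm3 (mean 126 mm3), animals randomized into groups of 8. Vehicle or test compound given i.v. at 15 mg/kg, daily, 5 days/week for 2 weeks. Tumor size and body weight measured 3×/week during and 2×/week after dosing. Data are mean tumor volume ± SEM; two-way ANOVA and unpaired two-tailed t test, P < 0.05.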

H146 xenograft tumors = experiment: Western blot of H146 xenograft tumor tissue for cleavage of PARP and caspase-3; assay type: in vivo, SCID mice; conditions: single dose 15 mg/kg i.v., 3 and 6 h time points
How it was run: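 SCID mice carried subcutaneous H146 xenografts (5 × 10^6 cells with Matrigel) of approximately 100 mm3. They received a single 15 mg/kg i.v. dose of test compound or vehicle. Tumors were harvested at 3, 6 or 24 h, and western blot measured total and cleaved PARP and caspase-3.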

Mcl-1 = Mcl-1 (Homo sapiens, UniProt Q07820); experiment: FP based competitive binding assay, Mcl-1; conditions: at concentrations as high as 2 μM
Bcl-2 [4] = molecular target: T1, Bcl-2 (Homo sapiens, UniProt P10415); experiment: FP based competitive binding assay, Bcl-2; conditions: versus 4
Bcl-xL = Bcl-xL (Homo sapiens, UniProt Q07817); conditions: read-out: Ki, binding to Bcl-xL; cited from earlier work
[5] = cited from earlier work
Bcl-2 [6] = molecular target: T1, Bcl-2; conditions: read-out: Ki, binding to Bcl-2; cited from earlier work

Mcl-1, sequence (Q07820 whole entry): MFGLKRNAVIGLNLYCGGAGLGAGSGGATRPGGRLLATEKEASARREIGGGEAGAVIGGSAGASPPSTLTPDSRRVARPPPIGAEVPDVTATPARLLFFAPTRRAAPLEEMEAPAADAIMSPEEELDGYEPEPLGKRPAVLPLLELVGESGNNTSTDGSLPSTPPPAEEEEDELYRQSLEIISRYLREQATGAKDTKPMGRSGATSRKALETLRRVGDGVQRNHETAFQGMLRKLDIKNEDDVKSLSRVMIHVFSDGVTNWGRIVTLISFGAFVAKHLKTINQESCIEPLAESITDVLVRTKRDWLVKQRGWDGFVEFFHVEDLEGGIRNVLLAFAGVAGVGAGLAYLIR
T1 sequence (P10415 whole entry): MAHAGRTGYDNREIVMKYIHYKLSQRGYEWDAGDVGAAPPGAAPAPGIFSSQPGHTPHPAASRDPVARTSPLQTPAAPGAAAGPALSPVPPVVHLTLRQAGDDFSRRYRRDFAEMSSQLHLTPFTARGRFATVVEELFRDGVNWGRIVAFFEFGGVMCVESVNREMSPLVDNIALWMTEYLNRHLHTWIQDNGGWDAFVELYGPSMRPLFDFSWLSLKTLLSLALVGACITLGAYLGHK
Bcl-xL, sequence (Q07817 whole entry): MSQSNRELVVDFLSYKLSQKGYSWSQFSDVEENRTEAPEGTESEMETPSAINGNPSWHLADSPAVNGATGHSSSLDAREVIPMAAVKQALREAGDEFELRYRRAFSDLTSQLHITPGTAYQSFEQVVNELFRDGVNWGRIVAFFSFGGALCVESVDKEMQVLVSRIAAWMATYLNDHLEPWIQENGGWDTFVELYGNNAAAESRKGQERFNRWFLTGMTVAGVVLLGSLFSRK

Cc1c(C(=O)O)c(-c2cccc(N3CCN(c4ccc(NS(=O)(=O)c5ccc(N[C@H](CCN(C)C)CSc6ccccc6)c([N+](=O)[O-])c5)cc4)CC3)c2)c(-c2ccc(Cl)cc2)n1C(C)C [Compound 28]
Times more potent than compound 4 in H146 cell growth inhibition ([1]; versus 4): 20 times

CN(C)CC[C@H](CSc1ccccc1)Nc1ccc(S(=O)(=O)Nc2ccc(N3CCN(c4cccc(-c5c(C(=O)O)c(C(F)(F)F)n(C)c5-c5ccc(Cl)cc5)c4)CC3)cc2)cc1[N+](=O)[O-] [Compound 16, (R)-5-(4-Chlorophenyl)-4-(3-(4-(4-(4-(4-(dimethylamino)-1-(phenylthio)butan-2-ylamino)-3-nitrophenylsulfonamido)phenyl)piperazin-1-yl)phenyl)-1-methyl-2-(trifluoromethyl)-1H-pyrrole-3-carboxylic acid]
Times less potent than compound 4 in H146 cell growth inhibition ([1]; versus 4): 8 times

Cc1c(C(=O)NS(C)(=O)=O)c(-c2cccc(N3CCN(c4ccc(NS(=O)(=O)c5ccc(N[C@H](CCN(C)C)CSc6ccccc6)c([N+](=O)[O-])c5)cc4)CC3)c2)c(-c2ccc(Cl)cc2)n1C(C)C [Compound 32, (R)-5-(4-Chlorophenyl)-4-(3-(4-(4-(4-(4-(dimethylamino)-1-(phenylthio)butan-2-ylamino)-3-nitrophenylsulfonamido)phenyl)piperazin-1-yl)phenyl)-1-isopropyl-2-methyl-N-(methylsulfonyl)-1H-pyrrole-3-carboxamide]
IC50 ([2]; read-out: IC50, cancer cell growth inhibition): 1 to 2 nM | IC50 ([2]; read-out: IC50, cell growth inhibition): 1 to 2.3 nM | Times more potent than compound 1 in cell growth inhibition ([2]; versus 1, each of H1963, H187, H1417, based on IC50): > 50 times | Times more potent than compound 2 in cell growth inhibition ([2]; versus 2, each of H1963, H187, H1417, based on IC50): > 10 times | Antitumor activity ([3]; 15 mg/kg i.v.): strong antitumor activity | Tumor regression ([3]; 15 mg/kg i.v.): rapid, complete and durable tumor regression; also recorded: rapid, complete and persistent tumor regression | Weight loss ([3]; H146 xenograft efficacy study, 15 mg/kg i.v., during or after treatment): < 5% | Mice with measurable tumors, of 8 treated ([3]; day 62, 18 days after end of treatment, 15 mg/kg i.v.): none | Average tumor size ([3]; day 117, 8 mice, 130 mm^3 at start of treatment (day 33)): 47 mm^3 | Mice without measurable tumors ([3]; day 117, 74 days after end of treatment, 8 mice, 15 mg/kg i.v.): 50% | Cleavage of PARP and caspase-3 in H146 tumor tissue (H146 xenograft tumors): robust cleavage of PARP and caspase-3 | Binding to Mcl-1 (Mcl-1): no appreciable binding; also recorded: does not show any appreciable binding

CN(C)CC[C@H](CSc1ccccc1)Nc1ccc(S(=O)(=O)Nc2ccc(N3CCN(c4cccc(-c5c(C(=O)NS(C)(=O)=O)cnn5-c5ccc(Cl)cc5)c4)CC3)cc2)cc1[N+](=O)[O-] [Compound 24, (R)-1-(4-Chlorophenyl)-5-(3-(4-(4-(4-(4-(dimethylamino)-1-(phenylthio)butan-2-ylamino)-3-nitrophenylsulfonamido)phenyl)piperazin-1-yl)phenyl)-N-(methylsulfonyl)-1H-pyrazole-4-carboxamide]
Cellular activity in H146 [1]: minimal activity

Cc1c(Cl)c(-c2cccc(N3CCN(c4ccc(NS(=O)(=O)c5ccc(N[C@H](CCN(C)C)CSc6ccccc6)c([N+](=O)[O-])c5)cc4)CC3)c2)c(-c2ccc(Cl)cc2)n1C [Compound 13, (R)-N-(4-(4-(3-(4-Chloro-2-(4-chlorophenyl)-1,5-dimethyl-1H-pyrrol-3-yl)phenyl)piperazin-1-yl)phenyl)-4-(4-(dimethylamino)-1-(phenylthio)butan-2-ylamino)-3-nitrobenzenesulfonamide]
Times less potent than compound 4 in binding to Bcl-2 (Bcl-2 [4]): 100 times | Times less potent than compound 4 in H146 cell growth inhibition ([1]; versus 4): > 100 times

Cc1cc(-c2cccc(N3CCN(c4ccc(NS(=O)(=O)c5ccc(N[C@H](CCN(C)C)CSc6ccccc6)c([N+](=O)[O-])c5)cc4)CC3)c2)c(-c2ccc(Cl)cc2)n1C [Compound 7]
Inhibition of cell growth in H146 ([1]; at concentrations as high as 10 μM): completely inactive

Cc1c(C#N)c(-c2cccc(N3CCN(c4ccc(NS(=O)(=O)c5ccc(N[C@H](CCN(C)C)CSc6ccccc6)c([N+](=O)[O-])c5)cc4)CC3)c2)c(-c2ccc(Cl)cc2)n1C [Compound 15, (R)-N-(4-(4-(3-(2-(4-Chlorophenyl)-4-cyano-1,5-dimethyl-1H-pyrrol-3-yl)phenyl)piperazin-1-yl)phenyl)-4-(4-(dimethylamino)-1-(phenylthio)butan-2-ylamino)-3-nitrobenzenesulfonamide]
Times less potent than compound 4 in binding to Bcl-2 (Bcl-2 [4]): > 10 times | Times less potent than compound 4 in H146 cell growth inhibition ([1]; versus 4): 8 times

CN(C)CC[C@H](CSc1ccccc1)Nc1ccc(S(=O)(=O)Nc2ccc(N3CCN(c4cccc(-c5c(C(=O)NS(C)(=O)=O)ncn5-c5ccc(Cl)cc5)c4)CC3)cc2)cc1[N+](=O)[O-] [Compound 23, (R)-1-(4-Chlorophenyl)-5-(3-(4-(4-(4-(4-(dimethylamino)-1-(phenylthio)butan-2-ylamino)-3-nitrophenylsulfonamido)phenyl)piperazin-1-yl)phenyl)-N-(methylsulfonyl)-1H-imidazole-4-carboxamide]
Cellular activity in H146 [1]: minimal activity

Cc1c(C(=O)O)c(-c2cccc(N3CCN(c4ccc(NS(=O)(=O)c5ccc(N[C@H](CCN(C)C)CSc6ccccc6)c([N+](=O)[O-])c5)cc4)CC3)c2)c(-c2ccc(Cl)cc2)n1C [Compound 4]
Ki (Bcl-xL): < 1 nM | Chemical stability [5]: excellent chemical stability | Ki (Bcl-2 [6]): < 1 nM

CCCn1c(C)c(C(=O)O)c(-c2cccc(N3CCN(c4ccc(NS(=O)(=O)c5ccc(N[C@H](CCN(C)C)CSc6ccccc6)c([N+](=O)[O-])c5)cc4)CC3)c2)c1-c1ccc(Cl)cc1 [Compound 29, (R)-5-(4-Chlorophenyl)-4-(3-(4-(4-(4-(4-(dimethylamino)-1-(phenylthio)butan-2-ylamino)-3-nitrophenylsulfonamido)phenyl)piperazin-1-yl)phenyl)-2-methyl-1-propyl-1H-pyrrole-3-carboxylic acid]
Times less potent than compound 5 in H146 cell growth inhibition [1]: > 5 times | Times less potent than compound 28 in H146 cell growth inhibition [1]: > 10 times

CN(C)CC[C@H](CSc1ccccc1)Nc1ccc(S(=O)(=O)Nc2ccc(N3CCN(c4cccc(-c5c(C(=O)O)nn(C)c5-c5ccc(Cl)cc5)c4)CC3)cc2)cc1[N+](=O)[O-] [Compound 25, (R)-5-(4-Chlorophenyl)-4-(3-(4-(4-(4-(4-(dimethylamino)-1-(phenylthio)butan-2-ylamino)-3-nitrophenylsulfonamido)phenyl)piperazin-1-yl)phenyl)-1-methyl-1H-pyrazole-3-carboxylic acid]
Cellular activity in H146 [1]: minimal activity

CCn1c(C)c(C(=O)NS(C)(=O)=O)c(-c2cccc(N3CCN(c4ccc(NS(=O)(=O)c5ccc(N[C@H](CCN(C)C)CSc6ccccc6)c([N+](=O)[O-])c5)cc4)CC3)c2)c1-c1ccc(Cl)cc1 [Compound 31, (R)-5-(4-Chlorophenyl)-4-(3-(4-(4-(4-(4-(dimethylamino)-1-(phenylthio)butan-2-ylamino)-3-nitrophenylsulfonamido)phenyl)piperazin-1-yl)phenyl)-1-ethyl-2-methyl-N-(methylsulfonyl)-1H-pyrrole-3-carboxamide]
Antitumor activity ([3]; 15 mg/kg i.v.): strong antitumor activity | Tumor regression ([3]; 15 mg/kg i.v.): partial tumor regression | Cleavage of PARP and caspase-3 in H146 tumor tissue (H146 xenograft tumors): robust cleavage of PARP and caspase-3 | Binding to Mcl-1 (Mcl-1): no appreciable binding

Cc1c(C(F)(F)F)c(-c2cccc(N3CCN(c4ccc(NS(=O)(=O)c5ccc(N[C@H](CCN(C)C)CSc6ccccc6)c([N+](=O)[O-])c5)cc4)CC3)c2)c(-c2ccc(Cl)cc2)n1C [Compound 14, (R)-N-(4-(4-(3-(2-(4-Chlorophenyl)-1,5-dimethyl-4-(trifluoromethyl)-1H-pyrrol-3-yl)phenyl)piperazin-1-yl)phenyl)-4-(4-(dimethylamino)-1-(phenylthio)butan-2-ylamino)-3-nitrobenzenesulfonamide]
Times less potent than compound 4 in binding to Bcl-2 (Bcl-2 [4]): 100 times | Times less potent than compound 4 in H146 cell growth inhibition ([1]; versus 4): > 100 times

CCCCn1c(C)c(C(=O)O)c(-c2cccc(N3CCN(c4ccc(NS(=O)(=O)c5ccc(N[C@H](CCN(C)C)CSc6ccccc6)c([N+](=O)[O-])c5)cc4)CC3)c2)c1-c1ccc(Cl)cc1 [Compound 30, (R)-1-Butyl-5-(4-chlorophenyl)-4-(3-(4-(4-(4-(4-(dimethylamino)-1-(phenylthio)butan-2-ylamino)-3-nitrophenylsulfonamido)phenyl)piperazin-1-yl)phenyl)-2-methyl-1H-pyrrole-3-carboxylic acid]
Times less potent than compound 5 in H146 cell growth inhibition [1]: > 5 times | Times less potent than compound 28 in H146 cell growth inhibition [1]: > 10 times
